# Measured values pooled from the literature.
# Protocols differ between the studies behind these lines.
# Cell line: MV4-11
# Read-out: cell growth or viability
Compound,technique,time,endpoint,value
Cn1cc(-c2cc(N3CCCCS3(=O)=O)ccc2Oc2ccc(F)cc2F)c2c(F)c[nH]c2c1=O,CCK-8,72 h,GI50,3.5 nM
COc1ccc(-c2c(-c3ccc(C#N)c(F)c3)nc(N3CCC(N)CC3)n(C)c2=O)cc1F,resazurin,96 h,EC50,2.9 nM
CC(C)[C@H](N)C(=O)N1CCC[C@H]1B(O)O,ATP luminescence,48 h,IC50,78 nM
c1cc(Nc2nccc(NC3CCCCC3)n2)cc(-n2ccnc2)c1,ATP luminescence,72 h,EC50,58 nM
COc1cc(-c2ncn(/C=C\C(=O)OC(C)C)n2)cc(C(F)(F)F)c1,,72 h,IC50,28 nM
COC(=O)[C@H](C)Nc1ccnc(Nc2cccc(-c3cccnc3)c2)n1,ATP luminescence,72 h,EC50,> 8000 nM
Cc1ccc(NC(=O)NCc2ccc3c(c2)CN(C2CCC(=O)NC2=O)C3=O)cc1Cl (stereo not drawn),ATP luminescence,,EC50,0.026 nM
CC[C@@H](C)[C@H](N)C(=O)N1Cc2ccccc2C1,ATP luminescence,24 h,IC50,1150 nM
C#CCN(C)Cc1ccccc1,resazurin,96 h,EC50,> 2000 nM
CC(C)Nc1ccnc(Nc2ccc(-c3ccccc3)cc2)n1,ATP luminescence,72 h,EC50,11900 nM
CC(C)C[C@H](NC(=O)[C@H](Cc1ccccc1)NC(=O)c1cnccn1)B(O)O,ATP luminescence,,IC50,3.9 nM
c1cc(Nc2nccc(NC3CCCCC3)n2)cc(-c2cnccn2)c1,ATP luminescence,72 h,EC50,53 nM
Nc1nc(Nc2ccc3c(c2)CC[C@@H](N2CCCC2)CC3)nn1-c1cc2c(nn1)-c1ccccc1CCC2,trypan blue,72 h,IC50,247 nM
c1cc(Nc2nccc(NC3CCCCC3)n2)cc(-c2ncco2)c1,ATP luminescence,72 h,EC50,511 nM
CN1CCN(C(=O)[C@H](CCCN[C@@H]2C[C@H]2c2ccc(F)cc2)NC(=O)c2ccc(-n3ccnn3)cc2)CC1,resazurin,96 h,EC50,4.2 nM
